Assay results published in ChEMBL document CHEMBL3392953, “Synthesis and biological evaluation of furanoallocolchicinoids” (J Med Chem, 2015).
Active and inactive are the calls of the source. The calls are words filed in the database; no cut-off is given here.

Key:
Mus musculus [1] = test: Toxicity in C57BL/6 mouse assessed as interphase microtubule de-stabilizing activity by measuring leakage of rhodamine through the gut at 1 mg/kg, iv co-administered with rhodamine B by fluorimetry; format: organism-based; parameters: dose 1 mg/kg, route intravenous; settings: in vivo
How it was run: (§1)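 Intact mice, 6–8 wk, 3 per group; compound dissolved in DMSO at 20 mM, 4 µl diluted into 200 µl saline (1 mg/kg), mixed with 50 µl rhodamine B, single i.v. injection; controls DMSO plus rhodamine B. Killed 4 h later; organs cut, extracted in 0.3N acid in ethanol 2 h at 37 °C, centrifuged, supernatant fluorescence read with 540 nm filter.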

Mus musculus [2] = test: Toxicity in C57BL/6 mouse assessed as interphase microtubule de-stabilizing activity by measuring influx of rhodamine in to heart at 1 mg/kg, iv co-administered with rhodamine B by fluorimetry; format: organism-based; parameters: dose 1 mg/kg, route intravenous; settings: in vivo; how it was run: as §1
Mus musculus [3] = test: Toxicity in C57BL/6 mouse assessed as interphase microtubule de-stabilizing activity by measuring influx of rhodamine in to spleen at 1 mg/kg, iv co-administered with rhodamine B by fluorimetry; format: organism-based; parameters: dose 1 mg/kg, route intravenous; settings: in vivo; how it was run: as §1
[4] = Reduction in blood-brain barrier permeability in […]; format: ADME, tissue-based, C57BL/6, Endothelial cell; parameters: scale not given: the % may be the effect or the level left; settings: mouse; how it was run: as §1
ASPC1 [5] = test: Cytotoxicity against human AsPC1 cells after 72 hrs by MTT assay; format: functional, cell-based; settings: ASPC1, 72 h
How it was run: (§2)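 Cells seeded at 3x10^5 cells/mL 24 h before assay (HEK293, AsPC-1 in DMEM; Jurkat, W1308 in RPMI-1640; 10% FCS, 2-ME). Tenfold dilutions from […] to 1 nM added; untreated cells as controls. 72 h incubation, MTT 250 µg/ml added for last 6 h, formazan dissolved in DMSO, OD read. IC50 from titration curves; inhibition index = 1 − OD(treated)/OD(control).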

HEK293 [6] = test: Cytotoxicity against HEK293 cells after 72 hrs by MTT assay; format: functional, cell-based; settings: Homo sapiens, HEK293, 72 h; how it was run: as §2
Jurkat [7] = test: Cytotoxicity against human Jurkat cells after 72 hrs by MTT assay; format: functional, cell-based; how it was run: as §2
[8] = Cytotoxicity against mouse W1308 cells after 72 hrs by MTT assay; format: functional, cell-based; settings: W1308, 72 h; how it was run: as §2
ASPC1 [9] = test: Growth inhibition of human AsPC1 cells at 100 uM after 72 hrs by MTT assay; format: functional; settings: ASPC1, 72 h, read-out: GI
HEK293 [10] = test: Growth inhibition of HEK293 cells at 100 uM after 72 hrs by MTT assay; format: functional; settings: Homo sapiens, HEK293, 72 h; read-out: GI
Jurkat [11] = test: Growth inhibition of human Jurkat cells at 100 uM after 72 hrs by MTT assay; format: functional; settings: read-out: GI
[12] = Growth inhibition of mouse W1308 cells at 100 uM after 72 hrs by MTT assay; format: functional; settings: W1308, 72 h, read-out: GI
[13] = Inhibition of lamb brain tubulin polymerization assessed as reduction in microtubule assembly by spectrophotometry; parameters: species or system Ovis aries
How it was run: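 Tubulin purified from lamb brain by ammonium sulfate fractionation and ion-exchange chromatography. Assembly in 20 mM sodium phosphate, 1 mM EGTA, 10 mM MgCl2, 3.4 M glycerol, 1 mM GTP, pH 6.5, started by warming to 37 °C; turbidity followed at 350 nm over time. Inhibition plotted against ligand:tubulin molar ratio.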

[14] = Induction of apoptosis in mouse W1308 cells assessed as pre-apoptotic cells level at 200 nM after 48 hrs by 3,3'-dihexyloxacarbocyanine iodide and propidium iodide staining based flow cytometry (reference value: 17%); format: functional
[15] = Induction of apoptosis in mouse W1308 cells assessed as apoptotic cells level at 200 nM after 48 hrs by 3,3'-dihexyloxacarbocyanine iodide and propidium iodide staining based flow cytometry (reference value: 11%); format: functional
HEK293 [16] = test: Induction of cell cycle arrest in HEK293 cells assessed as accumulation at G1 phase at 200 nM after 72 hrs by propidium iodide staining based flow cytometry (reference value: 76 +/ 5%); format: functional, Homo sapiens
HEK293 [17] = test: Induction of cell cycle arrest in HEK293 cells assessed as accumulation at G2/M phase at 200 nM after 72 hrs by propidium iodide staining based flow cytometry (reference value: 21 +/- 2%); format: functional, Homo sapiens
HEK293 [18] = test: Induction of apoptosis in HEK293 cells at 200 nM after 72 hrs by propidium iodide staining based flow cytometry (reference value: 3 +/- 1%); format: functional, Homo sapiens
HEK293 [19] = test: Induction of cell cycle arrest in HEK293 cells assessed as G1/G2 phase ratio at 200 nM after 72 hrs by propidium iodide staining based flow cytometry (reference value: 3.6); format: functional, Homo sapiens
Jurkat [20] = test: Induction of cell cycle arrest in human Jurkat cells assessed as accumulation at G1 phase at 200 nM after 72 hrs by propidium iodide staining based flow cytometry (reference value: 72 +/ 4%); format: functional
Jurkat [21] = test: Induction of cell cycle arrest in human Jurkat cells assessed as accumulation at G2/M phase at 200 nM after 72 hrs by propidium iodide staining based flow cytometry (reference value: 27 +/ 2%); format: functional
Jurkat [22] = test: Induction of apoptosis in human Jurkat cells at 200 nM after 72 hrs by propidium iodide staining based flow cytometry (reference value: 0.9 +/ 0.2%); format: functional
Jurkat [23] = test: Induction of cell cycle arrest in human Jurkat cells assessed as G1/G2 phas e-ratio at 200 nM after 72 hrs by propidium iodide staining based flow cytometry (reference value: 2.7); format: functional
ASPC1 [24] = test: Induction of cell cycle arrest in human AsPC1 cells assessed as accumulation at G1 phase at 200 nM after 72 hrs by propidium iodide staining based flow cytometry (reference value: 65 +/ 3%); format: functional
ASPC1 [25] = test: Induction of cell cycle arrest in human AsPC1 cells assessed as accumulation at G2/M phase at 200 nM after 72 hrs by propidium iodide staining based flow cytometry (reference value: 34 +/ 3%); format: functional
ASPC1 [26] = test: Induction of apoptosis in human AsPC1 cells at 200 nM after 72 hrs by propidium iodide staining based flow cytometry (reference value: 2.2 +/ 0.1%); format: functional
ASPC1 [27] = test: Induction of cell cycle arrest in human AsPC1 cells assessed as G1/G2 phase ratio at 200 nM after 72 hrs by propidium iodide staining based flow cytometry (reference value: 1.9); format: functional
[28] = Induction of cell cycle arrest in mouse W1308 cells assessed as accumulation at G1 phase at 200 nM after 72 hrs by propidium iodide staining based flow cytometry (reference value: 43 +/ 2%); format: functional
[29] = Induction of cell cycle arrest in mouse W1308 cells assessed as accumulation at G2/M phase at 200 nM after 72 hrs by propidium iodide staining based flow cytometry (reference value: 56 +/ 1%); format: functional
[30] = Induction of apoptosis in mouse W1308 cells 200 nM after 72 hrs by propidium iodide staining based flow cytometry (reference value: 0.3 +/ 0.1); format: functional
[31] = Induction of cell cycle arrest in mouse W1308 cells assessed as G1/G2 phase ratio at 200 nM after 72 hrs by propidium iodide staining based flow cytometry (reference value: 0.8); format: functional
ASPC1 [32] = test: Induction of apoptosis in human AsPC1 cells assessed as double nucleated cells level at 200 nM after 72 hrs by Hoechst 33342 and mitotracker red staining based confocal microscopy; format: functional, cell-based
How it was run: (§3)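 AsPC-1 cells grown overnight on coverslips, then cultured 72 h with compound at various concentrations in complete medium. Hoechst 33342 and MitoTracker Red added for 1 h; cells fixed in 1% paraformaldehyde, mounted in Mowiol, and examined by confocal microscopy for nuclear and mitochondrial morphology.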

ASPC1 [33] = test: Induction of apoptosis in human AsPC1 cells assessed as cell fractionation level at 200 nM after 72 hrs by Hoechst 33342 and mitotracker red staining based confocal microscopy; format: functional; how it was run: as §3
ASPC1 [34] = test: Induction of apoptosis in human AsPC1 cells assessed as apoptotic body formation at 200 nM after 72 hrs by Hoechst 33342 and mitotracker red staining based confocal microscopy; format: functional, cell-based; how it was run: as §3
ASPC1 [35] = test: Induction of apoptosis in human AsPC1 cells assessed as mitochondria enlargement at 200 nM after 72 hrs by Hoechst 33342 and mitotracker red staining based confocal microscopy; format: functional, cell-based; how it was run: as §3
ASPC1 [36] = test: Induction of apoptosis in human AsPC1 cells assessed as mitochondria depolarization at 200 nM after 72 hrs by Hoechst 33342 and mitotracker red staining based confocal microscopy; format: functional, cell-based; how it was run: as §3
[37] = (§4) Toxicity in ip dosed C57BL/6 mouse measured after 24 to 48 hrs; format: organism-based; settings: C57BL/6, mouse, in vivo
How it was run: (§5)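 Acute toxicity: single doses given i.p. or i.v. to 6–8 wk C57BL/6 mice to determine LD100 and LD50; lethality observed 24–48 h after injection.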

Mus musculus [38] = test: as §4; format: organism-based; settings: mouse, in vivo; how it was run: as §5
[39] = (§6) Toxicity in iv dosed C57BL/6 mouse measured after 24 to 48 hrs; format: organism-based; settings: C57BL/6, mouse, in vivo; how it was run: as §5
Mus musculus [40] = test: as §6; format: organism-based; settings: mouse, in vivo; how it was run: as §5
Mus musculus [41] = test: Antitumor activity against mouse MMTV-Wnt-1 cells implanted in C57BL/6 mouse assessed as reduction in tumor volume at 0.4 mg/kg, iv once weekly for four weeks; format: functional, organism-based; parameters: dose 0.4 mg/kg
How it was run: (§7)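 C57BL/6 mice, 6–8 wk, inoculated subcutaneously with Wnt-1 tumor cells in 50 µl PBS into left inguinal fat pad under anesthesia. Treatment started at day 27 in mice with palpable tumors (n=7 per group). Compound in 200 µl saline given i.v. into orbital sinus at days 27, 34, 41, 48; controls received saline. Tumors measured by caliper twice weekly, volume (W²×L)/2. Study ended day 51.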

Mus musculus [42] = test: Toxicity in mouse MMTV-Wnt-1 cells implanted C57BL/6 mouse assessed as induction of weight loss at 0.4 mg/kg, iv once weekly for four weeks; format: organism-based; parameters: dose 0.4 mg/kg, route intravenous; settings: in vivo; how it was run: as §7
Mus musculus [43] = test: Toxicity in mouse MMTV-Wnt-1 cells implanted C57BL/6 mouse assessed as induction of neurological symptoms at 0.4 mg/kg, iv once weekly for four weeks; format: organism-based; parameters: dose 0.4 mg/kg, route intravenous; settings: in vivo; how it was run: as §7
Mus musculus [44] = test: Toxicity in mouse MMTV-Wnt-1 cells implanted C57BL/6 mouse assessed as induction of behavior changes at 0.4 mg/kg, iv once weekly for four weeks; format: organism-based; parameters: dose 0.4 mg/kg, route intravenous; settings: in vivo; how it was run: as §7

COc1cc2c(c(OC)c1OC)-c1cc3cc(CO)oc3cc1[C@@H](NC(C)=O)CC2
Activity (Mus musculus [1]): Toxic
Activity (Mus musculus [2]): Toxic
Activity (Mus musculus [3]): Toxic
Activity [4]: 40%
IC50 (ASPC1 [5]): < 50 nM
IC50 (HEK293 [6]): < 20 nM
IC50 (Jurkat [7]): < 20 nM
IC50 [8]: < 20 nM
inhibition of growth at 100 µM (ASPC1 [9]): 60%
inhibition of growth at 100 µM (HEK293 [10]): 60%
inhibition of growth at 100 µM (Jurkat [11]): 60%
inhibition of growth at 100 µM [12]: 60%
IC50 [13]: 0.08 molar ratio
Activity [14]: 14%
Activity [15]: 11%
Activity (HEK293 [16]): 22%
Activity (HEK293 [17]): 72%
Activity (HEK293 [18]): 6%
Ratio (HEK293 [19]): 0.3
Activity (Jurkat [20]): 34%
Activity (Jurkat [21]): 62%
Activity (Jurkat [22]): 2.2%
Ratio (Jurkat [23]): 0.6
Activity (ASPC1 [24]): 27%
Activity (ASPC1 [25]): 72%
Activity (ASPC1 [26]): 1.2%
Ratio (ASPC1 [27]): 0.7
Activity [28]: 18%
Activity [29]: 80%
Activity [30]: 2.3%
Ratio [31]: 0.2
Activity (ASPC1 [32]): Active
Activity (ASPC1 [33]): Active
Activity (ASPC1 [34]): Active
Activity (ASPC1 [35]): Active
Activity (ASPC1 [36]): Active
LD50 [37]: 0.3 mg/kg
LD100 (Mus musculus [38]): 0.8 mg/kg
LD50 [39]: 0.8 mg/kg
LD100 (Mus musculus [40]): 2 mg/kg
growth inhibition (GI) (Mus musculus [41]): Active
Activity (Mus musculus [42]): Non-toxic
Activity (Mus musculus [43]): Non-toxic
Activity (Mus musculus [44]): Non-toxic

COc1cc2c(c(OC)c1OC)-c1cc3cc(C(C)O)oc3cc1[C@@H](NC(C)=O)CC2 (stereo partly drawn)
IC50 (ASPC1 [5]): < 200 nM
IC50 (HEK293 [6]): < 200 nM
IC50 (Jurkat [7]): < 200 nM
IC50 [8]: < 200 nM
inhibition of growth at 100 µM (ASPC1 [9]): 60%
inhibition of growth at 100 µM (HEK293 [10]): 60%
inhibition of growth at 100 µM (Jurkat [11]): 60%
inhibition of growth at 100 µM [12]: 60%
IC50 [13]: 0.3 molar ratio
Activity [14]: 29%
Activity [15]: 20%

COc1cc2c(c(OC)c1OC)-c1cc3cc(CCO)oc3cc1[C@@H](NC(C)=O)CC2
IC50 (ASPC1 [5]): 2000 nM
IC50 (HEK293 [6]): 1000 nM
IC50 (Jurkat [7]): 1000 nM
IC50 [8]: 1000 nM
inhibition of growth at 100 µM (ASPC1 [9]): 50%
inhibition of growth at 100 µM (HEK293 [10]): 50%
inhibition of growth at 100 µM (Jurkat [11]): 50%
inhibition of growth at 100 µM [12]: 50%
